Publication PMC8561236 (Cell Reports Medicine, 2021)
One block for each molecule: values may come before it.

Columns and labels:
[1] = Pharmacokinetic study in dogs; format: in vivo, beagle dogs; conditions: dog
FRβ = conditions: cited from earlier work
[2] = Pharmacokinetic study in rats; format: in vivo, Lewis rats; conditions: rat, EC2319 subcutaneous 500 nmol/kg; analyte = label
[3] = tested on: Ly6Chigh monocytes in EAU mice; test: Experimental autoimmune uveitis; parameters: species or system B10.RIII mice; conditions: mouse, in vivo, 200 mg/kg
RAW264.7 cells = conditions: same experimental condition; cited from earlier work
[4] = tested on: CD172+ CD43− monocytes in anti-GBM rats; test: Anti-GBM induced glomerulonephritis, blood monocyte analysis; format: in vivo, Wistar Kyoto rats; conditions: oral, 4.56 μmol/kg on day 0 or 575 nmol/kg on days 0 and 3, day 6 whole blood
Method in brief: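 Male WKY rats on folate-deficient diet for 10 days, then IV anti-GBM serum (25 μL/100 g); diet continued. Dosing at 8 h (day 0) and day 3, ± 300-fold molar excess FA competitor; n = 3. Blood in 5 mM K2EDTA, analysed next day: RBC lysis of 100 μL blood, flow staining. CD172+CD43− monocytes expressed as percentage of total leukocytes.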

difference in AUClast between EC2319-derived AMT and the AMT adduct [1]: 3- to 7 fold | share of total AUClast ([1]; both dosing routes (intravenous 1 mg/kg, subcutaneous 2.43 mg/kg), analyte = label): 1.37%–2.99% | AUClast (% Total) [2]: 9.17%
Structure (SMILES): Nc1nc(N)c2nc(CNc3ccc(C(=O)N[C@@H](CCC(=O)O)C(=O)O)cc3)cnc2n1 [AMT, Aminopterin]
binding affinity toward FRβ (FRβ): negligible

Structure (SMILES): CNC(=O)c1cc(Oc2ccc3nc(N[C@@H]4CCCC[C@H]4O)sc3c2)ccn1 [BLZ945]
effect on classical (R1, Ly6Chigh CD43+) monocytes [3]: reduced significantly to background levels

Structure (SMILES): Nc1nc(=O)c2nc(CNc3ccc(C(=O)N[C@@H](CCC(=O)O)C(=O)O)cc3)cnc2[nH]1 [FA, Folic acid]
biological effect of FA alone (RAW264.7 cells): did not show an immediate biological effect

Structure (SMILES): CN(Cc1cnc2nc(N)nc(N)c2n1)c1ccc(C(=O)N[C@@H](CCC(=O)O)C(=O)O)cc1 [MTX, Methotrexate]
effect on CD172+ CD43− monocytes [4]: ineffective
